pEC50: −log10 of the molar value.
Key:
[1] = target: T1, ATP-dependent translocase ABCB1 (Homo sapiens, UniProt P08183); test: Inhibition of human P-glycoprotein mediated [3H]vinblastine transport in human Caco-2 cells; type: cell-based
Caco-2 = test: Ratio of permeability from basolateral to apical side over apical to basolateral side in human Caco-2 cells
[2] = target: T1, ATP-dependent translocase ABCB1; test: Activation of human P-glycoprotein ATPase in Caco-2 cells assessed as ATP depletion at 100 uM; type: cell-based; conditions: caco-2, 100 µM
[3] = target: T2, Broad substrate specificity ATP-binding cassette transporter ABCG2 (Homo sapiens, UniProt Q9UNQ0); test: Inhibition of human BCRP pump mediated [3H]mitoxantrone transport in human Caco-2 cells; type: cell-based
T2 sequence (Q9UNQ0 whole entry): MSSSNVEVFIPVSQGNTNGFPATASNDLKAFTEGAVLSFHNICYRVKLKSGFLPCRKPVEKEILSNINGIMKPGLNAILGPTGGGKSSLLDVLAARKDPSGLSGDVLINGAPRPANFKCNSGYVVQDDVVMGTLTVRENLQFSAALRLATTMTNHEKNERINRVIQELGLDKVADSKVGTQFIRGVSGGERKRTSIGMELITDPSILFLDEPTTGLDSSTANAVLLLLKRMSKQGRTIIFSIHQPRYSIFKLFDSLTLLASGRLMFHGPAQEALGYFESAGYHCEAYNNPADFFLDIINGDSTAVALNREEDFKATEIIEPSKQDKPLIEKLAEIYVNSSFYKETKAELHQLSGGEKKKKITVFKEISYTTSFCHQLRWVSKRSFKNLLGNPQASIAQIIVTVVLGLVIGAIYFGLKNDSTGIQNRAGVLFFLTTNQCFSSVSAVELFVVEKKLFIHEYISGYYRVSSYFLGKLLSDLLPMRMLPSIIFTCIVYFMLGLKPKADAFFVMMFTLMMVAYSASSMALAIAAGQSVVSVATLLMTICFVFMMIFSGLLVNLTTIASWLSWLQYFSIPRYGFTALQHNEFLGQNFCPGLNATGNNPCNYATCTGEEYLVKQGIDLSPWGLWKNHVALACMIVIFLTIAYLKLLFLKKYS
In short: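 Caco-2 cells were grown 21 days on multiscreen filters at 10 000 cells/well, and monolayers were used at TEER >800 Ω×cm². 20 nM [³H]-mitoxantrone was added basolaterally with or without compound (0.20–400 µM) for 120 min at 37 °C, and apical appearance was scintillation-counted. Percent inhibition at each concentration gave EC50; three independent determinations, triplicate samples.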

[4] = Cytotoxicity against human Adr cells assessed as LDH release upto 50 uM after 48 hrs; type: cell-based
In short: (§1)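 MCF-7/Adr cells, which overexpress P-gp, were exposed in complete medium with or without test compound. LDH released into the medium was read with CytoTox-One substrate mix: 10 min at room temperature in the dark, then stop solution, fluorescence ex 560/em 590 nm. Cytotoxicity % is (treated LDH − medium background)/(total LDH of lysed untreated cells − background) × 100.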

MCF7 [5] = test: Cytotoxicity against human MCF7 cells assessed as LDH release upto 50 uM after 48 hrs; type: cell-based; conditions: mcf7, 48 h
MCF7 [6] = test: Cytotoxicity against adriamycin-resistant human MCF7 cells assessed as LDH release at 1 uM after 48 hrs; type: cell-based; conditions: mcf7, 48 h; in short: as §1

T1 sequence (P08183 whole entry): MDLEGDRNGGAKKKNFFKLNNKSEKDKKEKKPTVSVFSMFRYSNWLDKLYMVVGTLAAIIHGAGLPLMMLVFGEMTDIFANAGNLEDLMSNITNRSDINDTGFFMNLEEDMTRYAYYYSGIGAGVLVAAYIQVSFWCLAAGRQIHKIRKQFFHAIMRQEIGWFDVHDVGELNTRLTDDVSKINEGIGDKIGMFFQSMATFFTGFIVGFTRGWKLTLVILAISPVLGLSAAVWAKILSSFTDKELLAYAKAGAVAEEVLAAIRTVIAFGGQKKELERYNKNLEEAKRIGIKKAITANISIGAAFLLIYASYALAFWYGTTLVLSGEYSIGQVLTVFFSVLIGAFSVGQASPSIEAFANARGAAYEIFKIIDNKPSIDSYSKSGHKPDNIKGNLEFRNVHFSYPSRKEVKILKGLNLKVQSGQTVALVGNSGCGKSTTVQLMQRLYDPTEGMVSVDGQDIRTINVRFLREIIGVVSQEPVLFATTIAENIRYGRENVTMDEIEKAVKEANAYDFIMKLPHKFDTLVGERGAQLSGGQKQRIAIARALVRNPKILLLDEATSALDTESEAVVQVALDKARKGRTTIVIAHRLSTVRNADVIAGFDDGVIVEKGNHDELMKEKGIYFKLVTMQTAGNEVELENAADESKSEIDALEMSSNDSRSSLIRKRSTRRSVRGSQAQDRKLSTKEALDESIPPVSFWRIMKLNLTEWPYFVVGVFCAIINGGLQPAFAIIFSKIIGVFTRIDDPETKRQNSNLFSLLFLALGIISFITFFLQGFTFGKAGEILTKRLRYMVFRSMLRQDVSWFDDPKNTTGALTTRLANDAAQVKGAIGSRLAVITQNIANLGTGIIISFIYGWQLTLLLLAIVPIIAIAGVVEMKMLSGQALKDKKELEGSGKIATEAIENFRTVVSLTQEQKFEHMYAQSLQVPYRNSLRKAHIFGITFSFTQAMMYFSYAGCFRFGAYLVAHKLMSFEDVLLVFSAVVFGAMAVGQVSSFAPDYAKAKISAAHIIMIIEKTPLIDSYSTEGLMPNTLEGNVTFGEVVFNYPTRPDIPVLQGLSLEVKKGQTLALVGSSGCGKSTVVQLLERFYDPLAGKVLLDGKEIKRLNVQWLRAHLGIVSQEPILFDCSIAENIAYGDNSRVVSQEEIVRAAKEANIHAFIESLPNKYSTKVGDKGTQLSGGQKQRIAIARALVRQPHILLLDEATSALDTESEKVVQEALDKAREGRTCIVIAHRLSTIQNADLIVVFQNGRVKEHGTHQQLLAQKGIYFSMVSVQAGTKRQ

pEC50 [1]	Ratio (Caco-2)	Activity [2]	Compound	pEC50 [3]	Activity [4]	Activity (MCF7 [5])	Activity (MCF7 [6]) [%]
5.80	5.7	Not Active	COc1cc(COc2ccccc2CCc2ccccc2)cc(OC)c1				
4.74	1.3	Active	c1ccc(CCc2ccccc2OCc2ccncc2)cc1				
6.12	2.1	Not Active	COc1ccc(COc2ccccc2CCc2ccccc2)cc1OC	4.24	10%		
7.07	5.5	Not Active	COc1cccc(CCc2ccccc2NCc2cccc(OC)c2OC)c1	5.82	Not Active	Not Active	
		Active	c1ccc(CCc2ccccc2OCc2cccnc2)cc1				
6.19	5.1	Not Active	COc1cccc(CCc2ccccc2OCc2ccc(OC)c(OC)c2)c1	3.82	Not Active	Not Active	
4.92	8.7	Not Active	COc1cccc(CCc2ccccc2OCc2ccccc2OC)c1				
< 3.00		Active	COc1cccc(CCc2ccccc2OCc2cccnc2)c1				
< 3.00		Active	c1ccc(CCc2ccccc2OCc2ccccc2)cc1				
		Not Active	c1ccc(CCc2ccccc2OCc2ccccn2)cc1				
		Not Active	COc1cccc(CCc2ccccc2OCc2ccccc2)c1				
		Not Active	COc1cccc(CCc2ccccc2OCc2ccccn2)c1				
6.07	2.1	Active	COc1cccc(CCc2ccccc2OCc2ccncc2)c1				50
6.32	2.9	Not Active	COc1cccc(CCc2ccccc2NCc2cccc(OC)c2)c1	5.15	10%		
		Active	COc1cccc(CCc2ccccc2OCc2cccc(OC)c2OC)c1	3.92	Not Active	Not Active	
6.10	0.95	Not Active	COc1cccc(COc2ccccc2CCc2ccccc2)c1OC	4.12	Not Active	Not Active	
		Not Active	COc1cc2c(cc1OC)CN(CCc1ccc(NC(=O)c3cccc4c(=O)c5cccc(OC)c5[nH]c34)cc1)CC2				
6.74	5.6	Not Active	COc1cccc(CCc2ccccc2NCc2ccc(OC)c(OC)c2)c1	6.30	Not Active	Not Active	
	13	Not Active	COc1cccc(CCc2ccccc2OCc2cccc(OC)c2)c1				
5.51	5.1	Not Active	COc1ccc(COc2ccccc2CCc2ccccc2)cc1				
4.70	1.4	Not Active	COc1ccccc1COc1ccccc1CCc1ccccc1				
6.05	6.9	Not Active	COc1cccc(CCc2ccccc2NCc2cc(OC)cc(OC)c2)c1		Not Active	Not Active	
5.60	6.7	Not Active	COc1cccc(CCc2ccccc2OCc2cc(OC)cc(OC)c2)c1				
5.28	7.6	Not Active	COc1ccc(COc2ccccc2CCc2cccc(OC)c2)cc1				

Reference: ChEMBL document CHEMBL1142354, “Synthesis and biological evaluation of (hetero)arylmethyloxy- and arylmethylamine-phenyl derivatives as potent P-glycoprotein modulating agents” (J Med Chem, 2008)
